This is an account of results in ChEMBL document CHEMBL1124802 (J Med Chem, 1990).

Molecules are shown by their SMILES.

Experiment [1] is described as follows: Percentage maximum stimulation adenylate cyclase was measured versus DA. The essentials: (§1)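 Rat striatum homogenised in HEPES/EGTA buffer. […] Stopped with SDS, then ZnSO4/Ba(OH)2 precipitation. [32P]cAMP isolated by HPLC with UV-tracked internal standard and counted; percent stimulation calculated from peak areas and radioactivity.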
The target of a further experiment is D(1A) dopamine receptor (Rattus norvegicus, UniProt P18901). Briefly: Displacement of [3H]- #NAME? from binding Dopamine receptor D1 in rat striatum. The essentials:
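Rat striatal membranes, homogenised and washed twice by centrifugation in ice-cold 50 mM HEPES with 4 mM MgCl2, pH 7.4, at about 2 mg wet weight/mL. Competition with the tritiated selective D1 antagonist in 1.0 mL of the same buffer, 37 °C for 15 min. Nonspecific binding defined with 1 µM of the unlabelled antagonist. Filtration and scintillation counting; protein measured by Lowry.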
A general note: Loss of bound radioactivity is the signal in a displacement assay; it reports binding, not function.

The target of the next experiment is D(2) dopamine receptor (Rattus norvegicus, UniProt P61169). Briefly: Displacement of [3H]- -spiperone from Dopamine receptor D2 in rat striatum. In short, it runs like this:
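Same rat striatal membrane preparation and buffer (50 mM HEPES, 4 mM MgCl2, pH 7.4). Competition with [3H]spiperone in 1.0 mL at 37 °C for 15 min. Nonspecific binding defined with 1 µM chlorpromazine. Bound ligand collected by glass-fibre filtration and counted by scintillation; protein measured by Lowry.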

Experiment [2] in a line: Stimulation of Adenylate cyclase from rat striatal membranes. The format is cell membranes, Membrane. In short, it runs like this:
as §1

In general, IC50 refers to the concentration at which inhibition is half-maximal. A higher IC50 goes with weaker potency. Broadly, the EC50 is the concentration that produces a half-maximal response.

D(2) dopamine receptor, sequence (P61169 whole entry): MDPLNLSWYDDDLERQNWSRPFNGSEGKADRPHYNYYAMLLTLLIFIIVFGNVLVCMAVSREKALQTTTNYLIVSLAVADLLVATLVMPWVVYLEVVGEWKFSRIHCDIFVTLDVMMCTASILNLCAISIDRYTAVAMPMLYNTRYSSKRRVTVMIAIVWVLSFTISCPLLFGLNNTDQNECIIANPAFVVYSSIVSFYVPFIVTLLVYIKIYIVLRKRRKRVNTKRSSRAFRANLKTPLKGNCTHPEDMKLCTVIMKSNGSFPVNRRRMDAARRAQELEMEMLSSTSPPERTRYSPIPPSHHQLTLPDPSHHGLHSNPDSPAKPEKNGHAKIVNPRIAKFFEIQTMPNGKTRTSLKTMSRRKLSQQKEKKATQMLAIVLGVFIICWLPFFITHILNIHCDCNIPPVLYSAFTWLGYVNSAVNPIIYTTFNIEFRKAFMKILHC
D(1A) dopamine receptor, sequence (P18901 whole entry): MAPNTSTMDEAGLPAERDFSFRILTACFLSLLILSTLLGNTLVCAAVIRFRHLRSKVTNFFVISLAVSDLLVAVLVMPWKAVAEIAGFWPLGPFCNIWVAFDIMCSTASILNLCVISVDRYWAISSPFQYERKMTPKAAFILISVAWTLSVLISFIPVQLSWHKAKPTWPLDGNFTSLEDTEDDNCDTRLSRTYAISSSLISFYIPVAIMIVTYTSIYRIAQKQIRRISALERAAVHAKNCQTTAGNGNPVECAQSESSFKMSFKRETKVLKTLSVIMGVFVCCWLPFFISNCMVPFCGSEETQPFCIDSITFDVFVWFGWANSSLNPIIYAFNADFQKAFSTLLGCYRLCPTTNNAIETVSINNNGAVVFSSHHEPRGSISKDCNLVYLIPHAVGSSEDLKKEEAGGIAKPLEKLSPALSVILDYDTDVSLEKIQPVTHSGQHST

In turn, `Oc1cc2c(cc1O)[C@@H]1c3ccccc3CN[C@@H]1CC2` registered a Max stimulation in experiment [1] of 17.

As to `Oc1ccc([C@@H]2CNCc3sccc32)cc1O`, the half-inhibitory concentration (IC50) turned out to be 120 nM on D(1A) dopamine receptor and 285 nM on D(2) dopamine receptor. The Max stimulation in experiment [1] was 120. In experiment [2], this compound registered a concentration giving a half-maximal response (EC50) of 700 nM.

`Oc1cc2c(cc1O)[C@@H](c1ccccc1)CNCC2` [(R)-SKF-38393]: the Max stimulation in experiment [1] was 50. In experiment [2], the EC50 stood at 100 nM.

In the case of `CN1Cc2ccccc2[C@@H]2c3cc(O)c(O)cc3CC[C@H]21`, the half-maximal inhibitory concentration (IC50) on D(1A) dopamine receptor came to 91 nM; at D(2) dopamine receptor it was 136 nM. The compound also gave a Max stimulation in experiment [1] of 63. Besides, the EC50 in experiment [2] came out at 1000 nM.

In turn, `NCCc1ccc(O)c(O)c1` [DOPAMINE] displayed a Max stimulation in experiment [1] of 100. This compound also registered a concentration for a half-maximal effect (EC50) in experiment [2] of 5000 nM.

As to `Oc1cc2c(cc1O)[C@H]1CCCN[C@@H]1CC2`, the values for the IC50 on D(1A) dopamine receptor and at D(2) dopamine receptor were greater than 5000 nM and 68 nM, respectively. In experiment [1], this compound showed a Max stimulation of 33. Moreover, in experiment [2], the concentration giving a half-maximal response (EC50) was greater than 10 nM.

Regarding `Oc1cc2c(cc1O)[C@H]1c3ccccc3CN[C@@H]1CC2` [DIHYDREXIDINE], the Max stimulation in experiment [1] turned out to be 120. For the same compound, a half-maximal effect in experiment [2] (EC50) was put at 70 nM.

Turning to `Oc1cc2c(cc1O)CC(NCc1ccccc1)CC2` (configuration not stated), the concentration for half-maximal inhibition (IC50) is greater than 5000 nM on D(1A) dopamine receptor and 290 nM at D(2) dopamine receptor. The compound further came in with a Max stimulation in experiment [1] of 25.

In the case of `CN1CCc2cc(Cl)c(O)cc2[C@@H](c2ccccc2)C1`, the Max stimulation in experiment [1] came out at 0.

`CCCN1Cc2ccccc2[C@@H]2c3cc(O)c(O)cc3CC[C@H]21`: the IC50 at D(1A) dopamine receptor came out at 651 nM; on D(2) dopamine receptor, 53 nM. Besides, in experiment [1], the Max stimulation is 32. Further, the concentration for a half-maximal effect (EC50) in experiment [2] is greater than 10 nM.
